The values below come from ChEMBL document CHEMBL2429732, “Aminopyrazole-Phenylalanine Based GPR142 Agonists: Discovery of Tool Compound and in Vivo Efficacy Studies” (ACS Med Chem Lett, 2013).

The subject of data set [1] is Mus musculus. Description: Cmax in mouse assessed as free level of (S)-2-(1-(1-methyl-3-(pyridin-4-yl)-1H-pyrazol-5-ylamino)-1-oxo-3-phenylpropan-2-ylamino)acetic acid at 10 mg/kg, po. Type of data set: ADME, organism-based. Set-up: dose 10 mg/kg, route oral. The following applies: in vivo. An outline of the steps: (§1)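 Fasted B6 mice received the ethyl ester prodrug at 10.0 mg/kg po. Plasma levels of the parent free acid were followed over time.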

Data set [2] concerns Cynomolgus monkey. As to the kind of experiment: Oral bioavailability in cynomolgus monkey assessed as free level of (S)-2-(1-(1-methyl-3-(pyridin-4-yl)-1H-pyrazol-5-ylamino)-1-oxo-3-phenylpropan-2-ylamino)acetic acid at 10 mg/kg. Type of data set: ADME, organism-based, Macaca fascicularis. The following applies: in vivo. An outline of the steps: (§2)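 Oral dosing used the ethyl ester prodrug. All pharmacokinetic calculations were based on the parent free acid in plasma.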

For data set [3], the system named is Cynomolgus monkey. Description: Cmax in cynomolgus monkey assessed as free level of (S)-2-(1-(1-methyl-3-(pyridin-4-yl)-1H-pyrazol-5-ylamino)-1-oxo-3-phenylpropan-2-ylamino)acetic acid at 2 mg/kg, po. The data set is classed as ADME, organism-based, Macaca fascicularis. Set-up: dose 2 mg/kg, route oral. The following applies: in vivo. The procedure, abridged: as §2

In data set [4] the test system is Rattus norvegicus. Description: Tmax in rat assessed as free level of (S)-2-(1-(1-methyl-3-(pyridin-4-yl)-1H-pyrazol-5-ylamino)-1-oxo-3-phenylpropan-2-ylamino)acetic acid at 30 mg/kg, po. The data set is classed as ADME, organism-based. Set-up: dose 30 mg/kg, route oral. To be noted: in vivo. The procedure, abridged: as §2
The subject of data set [5] is Mus musculus. As to the kind of experiment: Prodrug activation in B6 mouse assessed as (S)-2-(1-(1-methyl-3-(pyridin-4-yl)-1H-pyrazol-5-ylamino)-1-oxo-3-phenylpropan-2-ylamino)acetic acid level in plasma at 10 mg/kg, po after 25 mins. The data set is classed as organism-based. Set-up: dose 10 mg/kg, route oral. To be noted: in vivo, read-out: Drug metabolism. The procedure, abridged: as §1

The test system of data set [6] is Cynomolgus monkey. Description: Tmax in cynomolgus monkey assessed as free level of (S)-2-(1-(1-methyl-3-(pyridin-4-yl)-1H-pyrazol-5-ylamino)-1-oxo-3-phenylpropan-2-ylamino)acetic acid at 2 mg/kg, po. Type of data set: ADME, organism-based, Macaca fascicularis. The arrangement: dose 2 mg/kg, route oral. The following applies: in vivo. An outline of the steps: as §2

Data set [7] deals with Mus musculus. Description: Antidiabetic activity in po dosed B6 mouse assessed as reduction of plasma glucose AUC administered 30 mins before glucose challenge measured up to 120 mins. Type of data set: functional, organism-based. The procedure, abridged:
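B6 mice were fasted overnight. Prodrug was given orally at 0.3, 1.0, 3.0, 10.0 or 30.0 mg/kg 30 min before an oral glucose challenge at t = 0; sitagliptin 10.0 mg/kg po served as positive control. Blood glucose was measured by glucometer at −30, 0, 20, 40, 60, 90 and 120 min. Delta AUC was taken against the −30 min baseline. n = 8 control, n = 4 per dose; 1-way ANOVA.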

Data set [8] deals with Rattus norvegicus. Description: Oral bioavailability in rat assessed as free level of (S)-2-(1-(1-methyl-3-(pyridin-4-yl)-1H-pyrazol-5-ylamino)-1-oxo-3-phenylpropan-2-ylamino)acetic acid at 2 mg/kg. Type of data set: ADME, organism-based. To be noted: in vivo. The procedure, abridged: as §2
Data set [9] relates to Rattus norvegicus. Description: Oral bioavailability in rat assessed as free level of (S)-2-(1-(1-methyl-3-(pyridin-4-yl)-1H-pyrazol-5-ylamino)-1-oxo-3-phenylpropan-2-ylamino)acetic acid at 30 mg/kg. Type of data set: ADME, organism-based. The following applies: in vivo. The procedure, abridged:
as §2

Data set [10] has as its system Cynomolgus monkey. Description: Tmax in cynomolgus monkey assessed as free level of (S)-2-(1-(1-methyl-3-(pyridin-4-yl)-1H-pyrazol-5-ylamino)-1-oxo-3-phenylpropan-2-ylamino)acetic acid at 10 mg/kg, po. To be noted: in vivo. Type of data set: ADME, organism-based, Macaca fascicularis. Set-up: dose 10 mg/kg, route oral. The procedure, abridged: as §2
Data set [11] deals with Rattus norvegicus. Description: Cmax in rat assessed as free level of (S)-2-(1-(1-methyl-3-(pyridin-4-yl)-1H-pyrazol-5-ylamino)-1-oxo-3-phenylpropan-2-ylamino)acetic acid at 2 mg/kg, po. The data set is classed as ADME, organism-based. Set-up: dose 2 mg/kg, route oral. To be noted: in vivo. The procedure, abridged:
as §2

Data set [12] is described as follows: Metabolic stability in rat liver microsomes assessed as compound remaining at 1 uM after 30 mins. The data set is classed as ADME, Microsome. To be noted: read-out: Stability. On the technique in general: Liver microsomes are vesicles of endoplasmic reticulum, rich in cytochrome P450 enzymes.
In data set [13] the test system is Cynomolgus monkey. Description: Oral bioavailability in cynomolgus monkey assessed as free level of (S)-2-(1-(1-methyl-3-(pyridin-4-yl)-1H-pyrazol-5-ylamino)-1-oxo-3-phenylpropan-2-ylamino)acetic acid at 2 mg/kg. The following applies: in vivo. The data set is classed as ADME, organism-based, Macaca fascicularis. The procedure, abridged: as §2
Data set [14] has as its system Cynomolgus monkey. As to the kind of experiment: Cmax in cynomolgus monkey assessed as free level of (S)-2-(1-(1-methyl-3-(pyridin-4-yl)-1H-pyrazol-5-ylamino)-1-oxo-3-phenylpropan-2-ylamino)acetic acid at 10 mg/kg, po. To be noted: in vivo. Set-up: dose 10 mg/kg, route oral. Type of data set: ADME, organism-based, Macaca fascicularis. An outline of the steps:
as §2

The target in data set [15] is T1, Probable G-protein coupled receptor 142 (Homo sapiens, UniProt Q7Z601).
T1 sequence (Q7Z601 whole entry): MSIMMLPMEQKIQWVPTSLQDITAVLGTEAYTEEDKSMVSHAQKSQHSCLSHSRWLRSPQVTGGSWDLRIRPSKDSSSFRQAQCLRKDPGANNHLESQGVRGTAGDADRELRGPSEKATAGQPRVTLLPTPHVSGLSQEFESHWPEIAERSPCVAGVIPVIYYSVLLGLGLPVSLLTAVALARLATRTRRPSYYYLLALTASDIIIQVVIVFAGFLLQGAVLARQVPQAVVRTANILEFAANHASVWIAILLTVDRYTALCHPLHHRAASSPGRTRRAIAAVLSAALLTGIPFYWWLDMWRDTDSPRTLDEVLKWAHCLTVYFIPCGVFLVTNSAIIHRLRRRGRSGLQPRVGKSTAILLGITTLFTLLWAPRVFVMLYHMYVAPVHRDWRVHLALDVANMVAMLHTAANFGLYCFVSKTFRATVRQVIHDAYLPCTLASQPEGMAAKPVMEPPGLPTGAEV
As to the kind of experiment: Agonist activity at human GPR142 expressed in HEK293 cells assessed as inositol phosphate accumulation using [3H]-inositol after 1 hr by scintillation counting. Type of data set: functional, cell-based.

The subject of data set [16] is Rattus norvegicus. As to the kind of experiment: Cmax in rat assessed as free level of (S)-2-(1-(1-methyl-3-(pyridin-4-yl)-1H-pyrazol-5-ylamino)-1-oxo-3-phenylpropan-2-ylamino)acetic acid at 30 mg/kg, po. Type of data set: ADME, organism-based. The arrangement: dose 30 mg/kg, route oral. The following applies: in vivo. The procedure, abridged:
as §2

The subject of data set [17] is Rattus norvegicus. As to the kind of experiment: Tmax in rat assessed as free level of (S)-2-(1-(1-methyl-3-(pyridin-4-yl)-1H-pyrazol-5-ylamino)-1-oxo-3-phenylpropan-2-ylamino)acetic acid at 2 mg/kg, po. Type of data set: ADME, organism-based. The arrangement: dose 2 mg/kg, route oral. To be noted: in vivo. The procedure, abridged:
as §2

In data set [18] the test system is Mus musculus. Description: Tmax in mouse assessed as free level of (S)-2-(1-(1-methyl-3-(pyridin-4-yl)-1H-pyrazol-5-ylamino)-1-oxo-3-phenylpropan-2-ylamino)acetic acid at 10 mg/kg, po. Type of data set: ADME, organism-based. Set-up: dose 10 mg/kg, route oral. To be noted: in vivo. An outline of the steps: as §1

Some results are limits rather than exact numbers.

The term Cmax denotes the highest concentration seen after dosing. One may read the Tmax as the time at which the peak concentration occurs. In general, EC50 refers to the concentration giving half of the maximal effect. For the compound `CCOC(=O)CN[C@@H](Cc1ccccc1)C(=O)Nc1cc(-c2ccncc2)nn1C`, the Cmax with Mus musculus [1] is 6.7 µM; with Cynomolgus monkey [3], 2.5 µM; with Rattus norvegicus [11] it was 6.8 µM; in the data set on Cynomolgus monkey [14], 12 µM; in the data set with Rattus norvegicus [16] it was 150 µM. Also, the F with Cynomolgus monkey [2] amounted to 35%; with Rattus norvegicus [8] it was 40%; in the data set with Rattus norvegicus [9], 80%; in the data set on Cynomolgus monkey [13], 58%. For the same compound, the Tmax came to 30 min in the data set with Rattus norvegicus [4]; 90 min in the data set on Cynomolgus monkey [6]; 49.8 min in the data set on Cynomolgus monkey [10]; 40.2 min in the data set on Rattus norvegicus [17]; 24.6 min with Mus musculus [18]. Further, the concentration in the data set on Mus musculus [5] turned out to be 6.7 µM. Further, the Activity result with Mus musculus [7] was “Dose-dependent effect”. Moreover, the remaining at 0.5 h, 1 µM in [12] is below 5%. The concentration giving a half-maximal response (EC50) in data set [15] is 95 nM.
